Rpn11 inh – blocks the human proteasome subunit Rpn11 | AID 588493 | inhibition, % at 20 µM | human 26S proteasome, Ub4-pepOG fluorescence polarization; 20S core pre-blocked with epoxomicin | 360,000 compounds, 0.59% hits;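 active = inhibition at 20 µM, scaled to each plate's controls, above about 33%, limit read from the data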
Target sequence (O00487 whole entry, looked up): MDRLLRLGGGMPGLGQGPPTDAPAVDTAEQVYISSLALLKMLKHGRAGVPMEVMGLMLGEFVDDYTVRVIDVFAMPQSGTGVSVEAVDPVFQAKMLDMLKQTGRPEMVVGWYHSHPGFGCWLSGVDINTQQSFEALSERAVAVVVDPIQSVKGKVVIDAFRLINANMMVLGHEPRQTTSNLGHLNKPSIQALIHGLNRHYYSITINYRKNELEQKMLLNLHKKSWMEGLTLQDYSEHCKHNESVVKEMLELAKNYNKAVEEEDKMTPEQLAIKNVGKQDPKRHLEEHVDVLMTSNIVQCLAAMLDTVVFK
TPT1 inhibitor – blocks Candida albicans tRNA 2'-phosphotransferase. recombinant caTPT1, FP RNA substrate dephosphorylation. 300,000 compounds, 0.81% hits. inhibition, % at 5 µM. AID 1962;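 active = inhibition above the mean of all tested compounds plus 3 SD, set per screening campaign, cut at about 24% in these data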;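 also: plate controls were DMSO alone for no effect and ferristatin control at 100 nM for full effect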
HNF4A DNA FP – change in binding of human HNF4 alpha to DNA. P41235. HNF4a-FITC DNA binding, fluorescence polarization, 1 h. activity change, % at 10 µM. 360,000 compounds, 0.3% hits. AID 1224865; in the data active = activity change above about 30%, passing the limit was not always enough
aDG glyco up – alpha-DG glycosylation activation; 360,000 compounds, 0.22% hits; activation, % at 10 µM; Pro5-aDG cells, alpha-DG glycosylation AlphaScreen (IIH6); 0% Pro5, 100% B10-LARGE cell signal;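 active = activation of at least 8% versus controls, or a plate z-score of at least 8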;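 also: Pro5 are CHO cells carrying HIG-tagged alpha-DG that lacks glycosylation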
Xi reactivation – reactivates the inactive X chromosome in mouse fibroblasts; XiGFP mouse fibroblasts, % GFP-positive cells imaging, 3 d; cells co-treated with 5-aza-dC sensitizer; scaled so ellipticine positive control = 100%; activation, % at 7.58 µM; 360,000 compounds, 0.055% hits; AID 743238;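 active = mean normalized replicate activation at least 10% and every replicate at or above 10%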;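 also: 0% = median of on-plate neutral control wells and 100% = ellipticine 6 µM median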
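assay system = SV40-immortalized XiGFP fibroblast cells, line 68-5-11 | buffer or medium = DMEM plus 5-aza-dC sensitizer | doses = single-point pinned compound dosing | times = 3-day compound exposure, then 15 min fixation at room temperature | benchmarks = positive control ellipticine, 6 µM final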
CSN deneddyl inh – CSN deneddylation inhibition. inhibition, % at 12.5 µM. 360,000 compounds, 0.38% hits. Q92905. Purified CSN, SCF-Nedd8-OG deneddylation, fluorescence polarization;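 active = pattern-corrected inhibition above about 35%, with an unprinted fluorescence ratio check between 0.5 and 1.5, limit read from the data, passing the limit was not always enough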;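 also: 0% = enzyme with substrate and 100% = substrate without enzyme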
Target sequence (Q92905 whole entry, looked up, one chain of several): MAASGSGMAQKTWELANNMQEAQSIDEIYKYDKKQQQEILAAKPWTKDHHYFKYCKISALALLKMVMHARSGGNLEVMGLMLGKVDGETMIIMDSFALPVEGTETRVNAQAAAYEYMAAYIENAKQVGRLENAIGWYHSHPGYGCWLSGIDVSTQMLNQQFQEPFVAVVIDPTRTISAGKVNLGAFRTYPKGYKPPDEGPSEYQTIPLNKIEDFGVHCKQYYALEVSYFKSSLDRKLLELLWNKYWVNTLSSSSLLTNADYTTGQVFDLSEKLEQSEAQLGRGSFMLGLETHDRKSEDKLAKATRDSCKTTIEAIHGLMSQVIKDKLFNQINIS
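Material: purified human Csn5 enzyme expressed in HEK293T cells / Medium: Tris buffer pH 7.5, NaCl, DTT, Tween-20, trehalose, ovalbumin / Compound dosing: 12.5 µM single point / Schedule: 90 min incubation of compound, enzyme and substrate at room temperature / Signal: fluorescence polarization of the substrate / Control set: no-enzyme wells high, enzyme-with-substrate wells low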
Rpn11 confirm – Rpn11 inhibition confirmation, single concentration | purified human 26S proteasome, Ub4-pepOG fluorescence polarization; proteasome pretreated with epoxomicin | inhibition, % at 20 µM | 1,900 compounds, 29% hits | shares compounds with Rpn11 inh
MMP-2 counter – counter-screen for RPN11 inhibitors: inhibition of human MMP-2 | shares compounds with Rpn11 inh | recombinant MMP-2, FRET peptide cleavage fluorescence | inhibition, % at 20 µM | 1,900 compounds, 4% hits | AID 602330;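 also: human MMP-2 activated beforehand with APMA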
Thrombin inh – counter-screen for RPN11 inhibitors: inhibition of bovine thrombin; shares compounds with Rpn11 inh; bovine thrombin cleavage of Ub4-pepOG, fluorescence polarization; inhibition, % at 20 µM; 1,900 compounds, 13% hits; AID 602333;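 active = mean inhibition at least 40% at 20 µM, or signal 3 deviations below plate average, so some actives read negative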;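 also: plate controls were thrombin with DMSO for no effect and buffer wells lacking thrombin for full effect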
* hit, by the source's call; . = no result given. A selection: hits, their analogues and other compounds. The true share with any hit is near 1.3%. Rule as the data show it, unless noted: active = inhibition above about 40%; inactive = the rest.

SMILES | Rpn11 inh | TPT1 inhibitor | HNF4A DNA FP | aDG glyco up | Xi reactivation | CSN deneddyl inh | Rpn11 confirm | MMP-2 counter | Thrombin inh
CNC[C@H]1Oc2cc(C#CCOC)ccc2S(=O)(=O)N([C@H](C)CO)C[C@@H]1C | . | . | . | . | 1 | . | . | . | .
C=CC(=C)CC(NC)c1ccccc1 (stereo unspecified) | 50* | 0 | 28 | 0 | . | 47* | 36 | -9 | -14
Cc1cccc(/C=C(\C(=O)C(=O)O)c2ccc3ccccc3n2)c1 | 14 | 16 | 7 | 0 | 0 | 3 | . | . | .
O=C(O)c1ccc(N=Nc2c(O)ccc3ncccc23)cc1 | 47* | -17 | -24 | 1 | 0 | 34 | 0 | -10 | -16
C[C@@H]1CN([C@H](C)CO)C(=O)c2cc(NS(=O)(=O)c3ccc(F)cc3)ccc2O[C@H]1CN(C)C(=O)Nc1ccc(C(F)(F)F)cc1 | . | . | . | . | 0 | . | . | . | .
Cn1ccc2cc(NC(=O)Nc3cccnc3)ccc21 | 66* | -3 | -1 | 0 | 0 | 10 | 8 | -21 | -2
COc1nc(-c2ccccc2)ccc1-c1noc(-c2cccnc2)n1 | 44* | 4 | 9 | 0 | . | 1 | -6 | -24 | -7
CC(=O)n1cc([C@H]2C=C(C(=O)Nc3ccccc3)O[C@@H](OCc3ccc(CO)cc3)C2)c2ccccc21 | 42* | -2 | 3 | 0 | . | -1 | 44* | -13 | 12
O=C(N/N=C/c1cc(Cl)cc([N+](=O)[O-])c1O)c1ccccc1NS(=O)(=O)c1cccs1 | 41* | 1 | 9 | 0 | . | -3 | 129* | -20 | -1
O=C(C[C@H]1CC[C@H]2[C@@H](COC[C@H](O)CN2Cc2ccc(Cl)cc2)O1)NCc1cccc(F)c1 | . | . | . | . | 0 | . | . | . | .
O=C1N[C@H](c2ccccc2)COCc2cnnn2CC[C@H]1Cc1ccc(-c2ccccc2)cc1 | . | . | . | . | 0 | . | . | . | .
C[C@H](CO)N1C[C@H](C)[C@H](CN(C)C(=O)CCCN(C)C)OCCCC[C@H](C)Oc2ccc(NC(=O)NC3CCCCC3)cc2C1=O | . | . | . | . | -1 | . | . | . | .
Cc1cc(=O)[nH]c(N/N=C/c2c(C)nn(-c3ccccc3)c2Cl)n1 | -2 | 0 | -2 | 0 | 0 | 3 | . | . | .
COc1ccc2c(c1)C(=O)C(=O)N2CCS(=O)(=O)c1ccccc1 | -5 | -4 | 2 | 1 | 0 | -3 | . | . | .
Cc1cc2ncn(/N=C/c3ccc([N+](=O)[O-])s3)c2cc1C | 41* | 8 | 6 | 5 | 0 | 7 | 9 | 8 | -8
Cc1cccc(-c2nc(Nc3cccc(O)c3)c3ccccc3n2)c1 | 60* | 6 | 21 | 0 | 0 | 1 | 19 | -28 | 12
COc1ccc(N2CCN(C(=O)CSc3ncccc3-c3nc4ccccc4[nH]3)CC2)cc1 | 36* | 13 | 26 | 2 | . | 20 | 8 | 22 | 12
O=C(NCc1ccccc1)C(c1cccc2ccccc12)n1c(=O)c(-c2ccco2)nc2ccccc21 (stereo unspecified) | . | . | 26 | 0 | 0 | 21 | . | . | .
CCc1ccc(N2C(=O)Cc3c2nc(N)c(C#N)c3N)cc1 | 21 | 0 | 4 | 0 | . | 9 | . | . | .
C[C@@H]1CN([C@H](C)CO)C(=O)c2cccc(NS(=O)(=O)c3cccs3)c2O[C@@H]1CN(C)Cc1ccncc1 | . | . | . | . | 0 | . | . | . | .
COCC(=O)Nc1ccc2c(c1)C(=O)N(C)[C@H]1CC[C@@H](CC(=O)NCc3ccccc3)O[C@H]1CO2 | . | . | . | . | 1 | . | . | . | .
CO[C@@H]1CN(C)C(=O)c2ccc(NC(=O)C3CCC3)cc2OC[C@H](C)N(Cc2nccs2)C[C@H]1C | . | . | . | . | 0 | . | . | . | .
C[C@H]1CN([C@@H](C)CO)C(=O)Cc2cc(NC(=O)c3ccncc3)ccc2O[C@@H]1CN(C)C(=O)Nc1ccc2c(c1)OCO2 | . | . | . | . | 0 | . | . | . | .
COC(=O)Cn1c(=NC(=O)c2nc3ccccc3s2)sc2cc(S(N)(=O)=O)ccc21 | 47* | 2 | 0 | 0 | 0 | 18 | -6 | 19 | -9
CCOC(=O)C1=C(C)N=c2sc(=Cc3cc(Cl)c(OCC(=O)O)c(OC)c3)c(=O)n2C1c1ccccc1Cl (stereo unspecified) | 51* | . | 13 | 0 | 0 | 24 | 34 | -20 | 65*
SMILES | Rpn11 inh | TPT1 inhibitor | HNF4A DNA FP | aDG glyco up | Xi reactivation | CSN deneddyl inh | Rpn11 confirm | MMP-2 counter | Thrombin inh
Cc1cccc(-c2nc(Nc3ccc(N4CCOCC4)cc3)c3ccccc3n2)c1 | 0 | 3 | 4 | -1 | 0 | -11 | . | . | .
O=C1c2ccccc2C(=O)c2cc(N3CCCCC3)ccc21 | 43* | . | -7 | 0 | 0 | 20 | 24 | -18 | 21
NS(=O)(=O)c1ccc(N/C=C\C(=O)c2ccc3ccccc3c2)cc1 | 45* | 11 | -2 | 0 | 0 | 14 | 67* | 38 | -12
CCN1C(=O)C(=O)c2cc(C)ccc21 | 0 | . | 1 | 0 | 1 | 4 | . | . | .
CCC(=O)N1[C@H](CO)[C@@H](c2ccccc2)C12CN(Cc1ccccc1F)C2 | . | . | . | . | 0 | . | . | . | .
C[C@@H]1CN([C@H](C)CO)C(=O)Cc2cc(NS(=O)(=O)c3ccccc3)ccc2O[C@@H]1CN(C)Cc1ccc(C(=O)Nc2ccccc2N)cc1 | . | . | . | . | 0 | . | . | . | .
O=C(Nc1ccc(N2CCCC2)cc1)c1cc2ccccc2o1 | 69* | 2 | 11 | 0 | 0 | 19 | 23 | 6 | 0
CCC1CCCN1Cn1cnc2c([nH]c3ccccc32)c1=O (stereo unspecified) | 1 | -4 | -1 | 0 | . | -8 | . | . | .
O=C(COc1ccc(F)cc1)NN1C(=O)CSC1=S | 67* | 2 | 36 | 0 | 0 | 24 | -10 | 21 | -13
Cc1cc(NCCCCCCCNc2cc(C)nc3cc([N+](=O)[O-])ccc23)c2ccc([N+](=O)[O-])cc2n1 | 95* | . | 102 | -1 | 1 | 106 | 85* | 76* | 11
Cc1sc2nc(CSc3ccc([N+](=O)[O-])c(C(F)(F)F)c3)[nH]c(=O)c2c1C | 41* | 22 | 21 | 0 | 0 | 8 | 20 | -40 | -13
CC(C)(C)Cc1c(-c2cccc(Cl)c2)nc2ccc(Cl)cn12 | 43* | . | 24 | 0 | 0 | 6 | -6 | 52* | 3

Compound activity from PubChem BioAssay.
